Source: ChEMBL document CHEMBL1147346, “Isolation of pseudoprototimosaponin AIII from rhizomes of Anemarrhena asphodeloides and its hypoglycemic activity in streptozotocin-induced diabetic mice” (1993)

Assays:
[1] = test system: Mus musculus; test: Hypoglycemic activity in fasted po dosed streptozotocin-induced diabetic ddY mouse assessed as decrease in blood glucose level after 6 hrs by glucose oxidase method; assay type: functional; conditions: for ED50: read-out: ID50 (the source's name)
How it was run: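 Male ddY mice given streptozotocin 150 mg/kg iv in saline via tail vein, used 1 or 4 weeks later; fasting glucose >150 mg/dl after 13–14 h fast. Graded doses. Percent fall computed from glucose before and after dosing versus 85 mg/dl normal mean. ID50 with 95% confidence limits from dose-inhibition curves; 7–12 mice per point, mean ± SEM.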

[2] = test system: Mus musculus; test: Hypoglycemic activity in fasted alloxan monohydrate-induced diabetic ddY mouse assessed as decrease in blood glucose level at 50 mg/kg, ip after 6 hrs by glucose oxidase method; assay type: functional; parameters: scale not given: the % may be the effect or the level left; conditions: route intraperitoneal
How it was run: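 Male ddY mice given alloxan monohydrate 90 mg/kg iv bolus in saline via tail vein, used 1 or 4 weeks later; fasting glucose >150 mg/dl after 13–14 h fast. Dosed 50 mg/kg ip; saline control. Glucose oxidase read-out. Percent fall = (A − B)/(A − 85) × 100, A and B being glucose before and 6 h after injection. Means ± SEM, n = 5–10.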

[3] = test system: Mus musculus; test: Effect on blood glucose level in fasted ddY mouse at 50 mg/kg, ip after 6 hrs by glucose oxidase method; assay type: functional, organism-based; parameters: dose 50 mg/kg
How it was run: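 Non-diabetic male ddY mice, 7–8 weeks of age (33–41 g), fasted; 50 mg/kg given ip. Blood glucose measured by glucose oxidase on a glucose analyzer.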

[4] = test system: Pancreas; test: Stimulation of immunoreactive insulin release in perfused Wistar rat pancreas at 1 mg/ml for 10 mins by radioimmunoassay; assay type: functional
How it was run: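 Male Wistar rat pancreas (6–7 weeks) perfused via celiac artery with KRB pH 7.4, 0.5% BSA, 2% dextran, 2.8 mM glucose basal, 95% O2/5% CO2. Stimulated with 16.7 mM glucose ± 1 mg/ml test agent for 10 min. Portal vein effluent insulin measured by radioimmunoassay. n = 7.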

Row | Activity [1] | SMILES | ED50 [1] | Activity [2] | Activity [3] | Activity [4]
1 | Dose-dependent effect | COc1ccc(Cl)cc1C(=O)NCCc1ccc(S(=O)(=O)NC(=O)NC2CCCCC2)cc1 [GLYBURIDE] | 0.33 mg/kg |  |  | 
2 | Dose-dependent effect | C[C@@H](CCC1(O)O[C@H]2C[C@H]3[C@@H]4CC[C@@H]5C[C@@H](O[C@@H]6O[C@H](CO)[C@H](O)[C@H](O)[C@H]6O[C@@H]6O[C@H](CO)[C@@H](O)[C@H](O)[C@H]6O)CC[C@]5(C)[C@H]4CC[C@]3(C)[C@H]2[C@@H]1C)CO[C@@H]1O[C@H](CO)[C@@H](O)[C@H](O)[C@H]1O (stereo partly specified) [PROTOTIMOSAPONIN AIII] | 6.62 mg/kg | 73.4% | Dose-dependent effect | 59.7 ng/mL
3 | Dose-dependent effect | CC1=C(CC[C@H](C)CO[C@@H]2O[C@H](CO)[C@@H](O)[C@H](O)[C@H]2O)O[C@H]2C[C@H]3[C@@H]4CC[C@@H]5C[C@@H](O[C@@H]6O[C@H](CO)[C@H](O)[C@H](O)[C@H]6O[C@@H]6O[C@H](CO)[C@@H](O)[C@H](O)[C@H]6O)CC[C@]5(C)[C@H]4CC[C@]3(C)[C@@H]12 [PSEUDOPROTOTIMOSAPONIN AIII] | 4.33 mg/kg | 82.8% |  | 
4 |  | C[C@H]1CC[C@@]2(OC1)O[C@H]1C[C@H]3[C@@H]4CC[C@@H]5C[C@@H](O[C@@H]6O[C@H](CO)[C@H](O)[C@H](O)[C@H]6O[C@@H]6O[C@H](CO)[C@@H](O)[C@H](O)[C@H]6O)CC[C@]5(C)[C@H]4CC[C@]3(C)[C@H]1[C@@H]2C [TIMOSAPONIN AIII] |  | 64.5% |  | 
